The results in this text go back to ChEMBL document CHEMBL1148492, “Synthesis and structure-activity relationship study of potent cytotoxic analogues of the marine alkaloid Lamellarin D” (2006).

Active and inactive are the calls of the source. The rule behind the calls is not given here.

One may read the GI50 as the concentration giving 50% growth inhibition. A higher GI50 goes with lower sensitivity of the cells.

The first assay relates to HT-29. The experiment in a line: Antiproliferative activity against human HT29 cell line after 72 hrs by SRB assay. The format is functional. As to conditions: HT-29, 72 h. Put shortly: (§1)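 Cells seeded at 5×10³/well in RPMI and allowed to attach in drug-free medium for 18 h. Compounds were added in DMSO/H2O (3:7) and exposure was continuous for 72 h. Cells were then fixed with cold 50% TCA for 60 min at 4°C, stained with 0.4% SRB in 1% acetic acid for 10 min at room temperature, solubilized in Tris, and OD was read at 490 nm. GI50 was derived from 100×[(T−T0)/(C−T0)]=50.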
Background: In SRB staining, fixed cells bind dye roughly in proportion to their protein.
On to `COC(=O)c1c(-c2cc(OC)c(O)cc2O)c(-c2ccc(O)c(OC)c2)c2n1CCc1cc(O)c(OC)cc1-2`, for which the GI50 came to 17.1 µM.
With `COC(=O)c1c(-c2ccc(O)c(OC)c2)c(-c2ccc(O)c(OC)c2)c2n1CCc1cc(OC(C)C)c(OC)cc1-2`, the GI50 turned out to be 6.9 µM.
Still for that read-out and setting: the figure for `COC(=O)c1c(-c2cccc([N+](=O)[O-])c2)c(-c2cccc([N+](=O)[O-])c2)c2n1CCc1cc(O)c(OC)cc1-2` is 11.3 µM.
Same read-out and setting: for `COC(=O)c1c(-c2cc(O)c(O)cc2O)c(-c2cc(OC)ccc2OC)c2n1CCc1cc(O)c(OC)cc1-2` the value was 8.4 µM; for `COC(=O)c1c(-c2cc(OC)c(O)cc2O)c(-c2ccc(O)c(OC)c2)c2c3cc(OC)c(O)cc3ccn12`, 7.9 µM; for `COC(=O)c1c(-c2ccc(O)cc2)c(-c2ccc(O)c(OC)c2)c2c3cc(OC)c(O)cc3ccn12`, 10.1 µM.
On the same count and under the same terms, for `COC(=O)c1c(-c2ccc(OC)cc2)c(-c2ccc(OC)cc2)c2n1CCc1cc(O)c(OC)cc1-2` the value was 10.3 µM.
In turn, `COC(=O)c1c(-c2cccc(O)c2)c(-c2cccc(O)c2)c2c3cc(OC)c(O)cc3ccn12` came in with a GI50 of 18.4 µM.
With `COC(=O)c1c(-c2ccc(OC)cc2)c(-c2ccc(OC)cc2)c2c3cc(OC)c(O)cc3ccn12`, growth was halved (GI50) at 9.7 µM.
Still for that read-out and setting: the figure for `COC(=O)c1c(-c2ccc(OC)c(OC)c2)c(-c2ccc(OC)c(OC)c2)c2n1CCc1cc(OC(C)C)c(OC)cc1-2` is 1 µM; for `COC(=O)c1c(-c2cccc([N+](=O)[O-])c2)c(-c2cccc([N+](=O)[O-])c2)c2c3cc(OC)c(O)cc3ccn12` it is 8.9 µM.
Molecule `COc1cc(-c2c3c4cc(OC)c(O)cc4oc(=O)c3n3ccc4cc(O)c(OC)cc4c23)ccc1O` [LAMELLARIN D] returned a GI50 of 5.1 µM.
On the same count and under the same terms, for `COC(=O)c1cc(-c2ccc(O)c(OC)c2)c2n1CCc1cc(OC(C)C)c(OC)cc1-2` the value was 18.1 µM; for `COC(=O)c1c(-c2ccc(O)cc2)c(-c2ccc(O)cc2)c2c3cc(OC)c(O)cc3ccn12`, 9.8 µM.
In the case of `COC(=O)c1cc(-c2ccc(O)c(OC)c2)c2c3cc(OC)c(O)cc3ccn12`, halving of growth (GI50) required 23.9 µM.
The same measure, in the same setting: for `COC(=O)c1c(-c2cc(O)c(O)cc2O)c(-c2cc(OC)ccc2OC)c2c3cc(OC)c(O)cc3ccn12` the value was 7.1 µM; for `COC(=O)c1cc(-c2ccc(O)c(OC)c2)c2n1CCc1cc(O)c(OC)cc1-2`, 18 µM.
On the same count and under the same terms, for `COC(=O)c1c(-c2ccc(O)c(OC)c2)c(-c2ccc(O)c(OC)c2)c2c3cc(OC)c(O)cc3ccn12` the value was 8.1 µM.

Another assay concerns A549. Description: Antiproliferative activity against human A549 cell line after 72 hrs by SRB assay. It is filed as functional. As to conditions: A549, 72 h. Put shortly:
as §1
As for `COC(=O)c1c(-c2cc(OC)c(O)cc2O)c(-c2ccc(O)c(OC)c2)c2n1CCc1cc(O)c(OC)cc1-2`, the 50% growth inhibitory concentration (GI50) was 5 µM.
`COC(=O)c1c(-c2ccc(O)c(OC)c2)c(-c2ccc(O)c(OC)c2)c2n1CCc1cc(OC(C)C)c(OC)cc1-2` gave a GI50 of 14.7 µM.
Still for that read-out and setting: the figure for `COC(=O)c1c(-c2cccc([N+](=O)[O-])c2)c(-c2cccc([N+](=O)[O-])c2)c2n1CCc1cc(O)c(OC)cc1-2` is 18 µM; for `COC(=O)c1c(-c2ccc(OC)c(OC)c2)c(-c2ccc(OC)c(OC)c2)c2n1CCc1cc(O)c(OC)cc1-2` it is 11.2 µM.
On the same count and under the same terms, for `COC(=O)c1c(-c2cc(O)c(O)cc2O)c(-c2cc(OC)ccc2OC)c2n1CCc1cc(O)c(OC)cc1-2` the value was 13.7 µM.
Take `COC(=O)c1c(-c2cc(OC)c(O)cc2O)c(-c2ccc(O)c(OC)c2)c2c3cc(OC)c(O)cc3ccn12`: the GI50 turned out to be 0.45 µM.
On the same count and under the same terms, for `COC(=O)c1cc(-c2cc(OC)ccc2OC)c2c3cc(OC)c(O)cc3ccn12` the value was 13.3 µM.
In turn, `COC(=O)c1c(-c2ccc(O)cc2)c(-c2ccc(O)c(OC)c2)c2c3cc(OC)c(O)cc3ccn12` yielded a GI50 of 9.8 µM.
For the molecule `COC(=O)c1c(-c2ccc(OC)cc2)c(-c2ccc(OC)cc2)c2n1CCc1cc(O)c(OC)cc1-2`, the GI50 was found to be 9.2 µM.
The same measure, in the same setting: for `COC(=O)c1c(-c2cccc(O)c2)c(-c2cccc(O)c2)c2c3cc(OC)c(O)cc3ccn12` the value was 6.3 µM.
Molecule `COC(=O)c1c(-c2ccc(OC)c(OC)c2)c(-c2ccc(OC)c(OC)c2)c2n1CCc1cc(OC(C)C)c(OC)cc1-2` came in with a GI50 of 0.81 µM.
The same measure, in the same setting: the figure for `COC(=O)c1c(-c2ccc(O)c(OC)c2)c(-c2ccc(O)c(OC)c2)c2n1CCc1cc(O)c(OC)cc1-2` is 14.3 µM; for `COc1cc(-c2c3c4cc(OC)c(O)cc4oc(=O)c3n3ccc4cc(O)c(OC)cc4c23)ccc1O` [LAMELLARIN D] it is 0.2 µM; for `COC(=O)c1cc(-c2ccc(O)c(OC)c2)c2n1CCc1cc(OC(C)C)c(OC)cc1-2` it is 20.3 µM.
Take `COC(=O)c1c(-c2ccc(O)cc2)c(-c2ccc(O)cc2)c2c3cc(OC)c(O)cc3ccn12`: the GI50 is 3.5 µM.
`COC(=O)c1cc(-c2ccc(O)c(OC)c2)c2c3cc(OC)c(O)cc3ccn12` yielded a GI50 of 10.9 µM.
For the molecule `COC(=O)c1c(-c2cc(O)c(O)cc2O)c(-c2cc(OC)ccc2OC)c2c3cc(OC)c(O)cc3ccn12`, the GI50 is 4.7 µM.
Consider `COC(=O)c1cc(-c2ccc(O)c(OC)c2)c2n1CCc1cc(O)c(OC)cc1-2`, for which halving of growth (GI50) required 14.2 µM.
The molecule `COC(=O)c1c(-c2ccc(O)c(OC)c2)c(-c2ccc(O)c(OC)c2)c2c3cc(OC)c(O)cc3ccn12` came in with a GI50 of 7.1 µM.

For a further assay, the system named is A549. The experiment in a line: Antiproliferative activity against human A549 cell line after 72 hrs by SRB assay at 10 ug/mL. It is filed as functional, cell-based.
Conditions: not given
As for `COC(=O)c1c(-c2ccc(OC)cc2)c(-c2ccc(OC)cc2)c2c3cc(OC)c(O)cc3ccn12`, the result was inactive.
Still for that read-out and setting: for `COC(=O)c1c(-c2cccc([N+](=O)[O-])c2)c(-c2cccc([N+](=O)[O-])c2)c2c3cc(OC)c(O)cc3ccn12` the value was “inactive”.

The test system of a further assay is MDA-MB-231. Description: Antiproliferative activity against human MDA-MB-231 cell line after 72 hrs by SRB assay. It is filed as functional. The note with it: MDA-MB-231, 72 h. Put shortly:
as §1
As for `COC(=O)c1c(-c2cc(OC)c(O)cc2O)c(-c2ccc(O)c(OC)c2)c2n1CCc1cc(O)c(OC)cc1-2`, it took 3.1 µM to inhibit growth by half (GI50).
The molecule `COC(=O)c1c(-c2ccc(O)c(OC)c2)c(-c2ccc(O)c(OC)c2)c2n1CCc1cc(OC(C)C)c(OC)cc1-2` displayed a GI50 of 7.1 µM.
Same read-out and setting: the figure for `COC(=O)c1c(-c2cccc([N+](=O)[O-])c2)c(-c2cccc([N+](=O)[O-])c2)c2n1CCc1cc(O)c(OC)cc1-2` is 10.1 µM; for `COC(=O)c1c(-c2ccc(OC)c(OC)c2)c(-c2ccc(OC)c(OC)c2)c2n1CCc1cc(O)c(OC)cc1-2` it is 7.7 µM.
Still for that read-out and setting: the figure for `COC(=O)c1c(-c2cc(O)c(O)cc2O)c(-c2cc(OC)ccc2OC)c2n1CCc1cc(O)c(OC)cc1-2` is 10.5 µM; for `COC(=O)c1c(-c2cc(OC)c(O)cc2O)c(-c2ccc(O)c(OC)c2)c2c3cc(OC)c(O)cc3ccn12` it is 0.71 µM; for `COC(=O)c1cc(-c2cc(OC)ccc2OC)c2c3cc(OC)c(O)cc3ccn12` it is 19.9 µM.
`COC(=O)c1c(-c2ccc(O)cc2)c(-c2ccc(O)c(OC)c2)c2c3cc(OC)c(O)cc3ccn12` came in with a GI50 of 15 µM.
Same read-out and setting: for `COC(=O)c1c(-c2ccc(OC)cc2)c(-c2ccc(OC)cc2)c2n1CCc1cc(O)c(OC)cc1-2` the value was 14.4 µM; for `COC(=O)c1c(-c2cccc(O)c2)c(-c2cccc(O)c2)c2c3cc(OC)c(O)cc3ccn12`, 7.2 µM; for `COC(=O)c1c(-c2ccc(OC)cc2)c(-c2ccc(OC)cc2)c2c3cc(OC)c(O)cc3ccn12`, 9.9 µM.
Same read-out and setting: for `COC(=O)c1c(-c2ccc(OC)c(OC)c2)c(-c2ccc(OC)c(OC)c2)c2n1CCc1cc(OC(C)C)c(OC)cc1-2` the value was 0.98 µM.
For `COC(=O)c1c(-c2ccc(O)c(OC)c2)c(-c2ccc(O)c(OC)c2)c2n1CCc1cc(O)c(OC)cc1-2`, the GI50 was 8.5 µM.
Same read-out and setting: the figure for `COC(=O)c1c(-c2cccc([N+](=O)[O-])c2)c(-c2cccc([N+](=O)[O-])c2)c2c3cc(OC)c(O)cc3ccn12` is 18.3 µM; for `COc1cc(-c2c3c4cc(OC)c(O)cc4oc(=O)c3n3ccc4cc(O)c(OC)cc4c23)ccc1O` [LAMELLARIN D] it is 0.25 µM.
`COC(=O)c1cc(-c2ccc(O)c(OC)c2)c2n1CCc1cc(OC(C)C)c(OC)cc1-2` showed a GI50 of 19 µM.
`COC(=O)c1c(-c2ccc(O)cc2)c(-c2ccc(O)cc2)c2c3cc(OC)c(O)cc3ccn12` displayed a GI50 of 4.1 µM.
Turning to `COC(=O)c1cc(-c2ccc(O)c(OC)c2)c2c3cc(OC)c(O)cc3ccn12`, the concentration for 50% growth inhibition (GI50) is 11.2 µM.
In turn, `COC(=O)c1c(-c2cc(O)c(O)cc2O)c(-c2cc(OC)ccc2OC)c2c3cc(OC)c(O)cc3ccn12` registered a GI50 of 3.2 µM.
The same measure, in the same setting: the figure for `COC(=O)c1cc(-c2ccc(O)c(OC)c2)c2n1CCc1cc(O)c(OC)cc1-2` is 22.3 µM.
`COC(=O)c1c(-c2ccc(O)c(OC)c2)c(-c2ccc(O)c(OC)c2)c2c3cc(OC)c(O)cc3ccn12` showed a GI50 of 7.5 µM.

The next assay relates to HT-29. Description: Antiproliferative activity against human HT29 cell line after 72 hrs by SRB assay at 10 ug/mL. It is filed as functional, cell-based.
Conditions: not given
`COC(=O)c1c(-c2ccc(OC)c(OC)c2)c(-c2ccc(OC)c(OC)c2)c2n1CCc1cc(O)c(OC)cc1-2`: the outcome was inactive.
Take `COC(=O)c1cc(-c2cc(OC)ccc2OC)c2c3cc(OC)c(O)cc3ccn12`: the result was inactive.
On the same count and under the same terms, the entry for `COC(=O)c1c(-c2ccc(O)c(OC)c2)c(-c2ccc(O)c(OC)c2)c2n1CCc1cc(O)c(OC)cc1-2` is “inactive”.
